The text below walks through data of ChEMBL document CHEMBL4834423, “Discovery of AG-270, a First-in-Class Oral MAT2A Inhibitor for the Treatment of Tumors with Homozygous MTAP Deletion” (J Med Chem, 2021).

In brackets after ≈: the same amount, converted by molar mass.

Series [1] is described as follows: cells. The following applies: Homo sapiens, HCT-116, 72 h.
Series [2] is described as follows: Plasma protein binding in human by ultracentrifugation. Particulars: read-out: PPB (converted). The format is ADME, cell-free. The procedure, abridged: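 Human plasma protein binding was determined by ultracentrifugation.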
Series [3] has as its target T1, S-adenosylmethionine synthase isoform type-2 (Homo sapiens, UniProt P31153). The experiment in a line: Inhibition of recombinant human MAT2A expressed in baculovirus infected Sf9 cells assessed as S-adenosyl methionine production using L-methionine as substrate incubated for 60 mins followed by substrate addition and measured after 60 mins. Particulars: read-out: IC50.
Target sequence in this assay (P31153 whole entry, canonical isoform): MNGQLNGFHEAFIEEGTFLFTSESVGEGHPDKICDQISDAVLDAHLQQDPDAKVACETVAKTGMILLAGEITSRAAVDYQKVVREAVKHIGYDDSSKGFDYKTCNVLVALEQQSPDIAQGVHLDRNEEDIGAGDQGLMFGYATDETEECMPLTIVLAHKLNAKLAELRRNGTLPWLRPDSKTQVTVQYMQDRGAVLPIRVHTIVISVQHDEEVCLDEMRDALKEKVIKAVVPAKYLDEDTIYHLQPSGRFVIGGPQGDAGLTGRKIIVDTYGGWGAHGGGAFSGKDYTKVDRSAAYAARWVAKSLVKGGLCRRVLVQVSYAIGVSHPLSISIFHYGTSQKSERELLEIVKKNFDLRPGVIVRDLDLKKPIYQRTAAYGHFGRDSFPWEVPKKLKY

Series [4] can be described thus: Protein binding in human plasma assessed as unbound fraction. The format is ADME, cell-free.
Series [5] addresses T1, S-adenosylmethionine synthase isoform type-2. The experiment in a line: Inhibition of recombinant human MAT2A expressed in baculovirus infected Sf9 cells assessed as S-adenosyl methionine production using L-methionine as substrate incubated for 60 mins followed by substrate addition and measured after 60 mins relative to control. Also on record: concentration or dose not given beside the values.
Target sequence in this assay (P31153 whole entry, looked up, canonical isoform): as the sequence (P31153 whole entry, canonical isoform) above

In series [6] the test system is HCT-116. Briefly: cells. The following applies: Homo sapiens, HCT-116, 96 h.
Series [7] can be described thus: Solubility of compound at pH 2. The format is physicochemical. Particulars: buffer.
Series [8] can be described thus: Solubility of compound at pH 7.4. The format is physicochemical. Particulars: buffer.
The target of series [9] is T1, S-adenosylmethionine synthase isoform type-2. The experiment in a line: Inhibition of MAT2A (unknown origin) enzymatic assay.
Target sequence in this assay (P31153 whole entry, canonical isoform): as above
The nature of series [10]: AUC (0 to 12 hrs) in MTAP-null KP4 cells xenografted mouse measured in tumor treated po twice daily. The format is ADME, organism-based, Neoplasm. Also on record: time < 12 hr, route oral. The following applies: in vivo.
Series [11] can be described thus: Permeability from apical to basolateral side in human Caco-2 cells. The format is ADME, cell-based. The following applies: read-out: permeability. Background: Caco-2 monolayers are a common model of the intestinal barrier.
The nature of series [12]: Efflux ratio of apparent permeability from basolateral side to apical side over apical side to basolateral side in human Caco-2 cells. The format is ADME, cell-based.
The nature of series [13]: Cmax in MTAP-null KP4 cells xenografted mouse plasma treated po twice daily. The format is ADME, organism-based. Set-up: route oral. The procedure, abridged:
(§1)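 KP4 MTAP-null xenograft-bearing mice dosed orally twice daily. Cmax was determined in plasma (ng/mL) and tumor (ng/g) after 3 b.i.d. doses.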

Series [14] in a line: AUC (0 to 12 hrs) in MTAP-null KP4 cells xenografted mouse plasma treated po twice daily. The format is ADME, organism-based. Also on record: time < 12 hr, route oral. The following applies: in vivo.
The nature of series [15]: Plasma protein binding in mouse by ultracentrifugation. The format is ADME, cell-free. Particulars: read-out: PPB (converted).
Series [16] can be described thus: Stability in human liver microsomes assessed as extraction ratio. The following applies: read-out: ERH. The format is ADME, Microsome.
Series [17] is described as follows: Cmax in MTAP-null KP4 cells xenografted mouse measured in tumor treated po twice daily. The format is ADME, organism-based, Neoplasm. Set-up: route oral. The procedure, abridged: as §1
In series [18] the target is T1, S-adenosylmethionine synthase isoform type-2. Briefly: Binding affinity to MAT2A (unknown origin) by surface plasmon resonance assay. The procedure, abridged: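 SPR: His-tagged MAT2A was captured on CM5 chips via covalently coupled penta-anti-His IgG (~16 000 RU), to a capture level of ~7500 RU.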
Target sequence in this assay (P31153 whole entry, canonical isoform): as above
In general terms: Surface plasmon resonance follows binding to a sensor surface in real time, without labels.

A word on the IC50: it is the concentration that gives 50% inhibition. For orientation: inhibition means the percentage by which the read-out fell short of the control. Take `Cc1[nH]c2c(N3CCCCC3)c(-c3ccccc3)nn2c(=O)c1-c1ccc(O)cc1`: the IC50 in series [1] was found to be 100 nM; in series [3] it was 57 nM. Also, the results for the fraction unbound in series [2] and in series [4] were 0.001 and 0.0009, respectively. In addition, the inhibition in [5] amounted to 91%.
As a reminder, the solubility is the dissolved amount per volume that the medium holds. In the case of `Cc1cc(=O)n2nc(-c3ccccc3)c(C3=CCCCC3)c2[nH]1`, the IC50 in [6] was 72 µM; in series [1], 106 nM; in [3], 260 nM. Besides, the solubility in [7] and in [8] was less than 0.5 µM each time. Besides, in [5], the inhibition amounted to 85%.
`Cc1cc(=O)n2nc(C)c(-c3ccccc3)c2[nH]1`: half-maximal inhibition in [9] (IC50) required 620 µM.
Turning to `Cc1cc(=O)n2nc(-c3ccccc3)c(N3CCCCC3)c2[nH]1`, the solubility turned out to be 61 µM (≈ 18.8 µg/mL) in series [7] and 13 µM (≈ 4.01 µg/mL) in [8]. Moreover, the IC50 in series [3] was 260 nM. Moreover, the inhibition in series [5] was determined as 86%.
What is called efflux ratio is the permeability from basolateral to apical divided by that in the opposite direction, in the common usage. One may read the Cmax as the peak of the concentration-time curve. For `Cc1[nH]c2c(-c3ccccc3)c(-c3ccccc3)nn2c(=O)c1-c1ccc2ncccc2c1`, the AUC is 372000 ng·h/g in series [10] and 1650000 ng·h/g in [14]. For the same compound, the solubility in series [7] came to 67 µM (≈ 28.7 µg/mL); in series [8], 15 µM (≈ 6.43 µg/mL). The Papp A→B in series [11] turned out to be 6.75 ×10⁻⁶ cm/s. In addition, the fraction unbound in series [2] is less than 0.001; in series [4], 0.0003; in series [15] it was 0.0003. Also, the efflux ratio in series [12] is 6. For the same compound, the IC50 in [3] was found to be 97 nM. Besides, the values for the Cmax in series [13] and in [17] were 179 µg/mL and 32300 ng/g, respectively. For the same compound, in series [5], the inhibition turned out to be 95%. Also, in [16], the hepatic extraction ratio is 0.16.
In the case of `Cc1c(-c2ccc(O)cc2)c(=O)n2nc(-c3ccccc3)c(N3CCCCC3)c2n1C`, the fraction unbound in series [2] and in [4] was 0.0154 throughout. For the same compound, the IC50 in series [3] stood at 102 nM. The inhibition in series [5] was 66%.
Usually Kd stands for the equilibrium constant for the complex coming apart. In series [18], `Cc1cc(=O)n2nc(-c3ccccc3)c(-c3ccccc3)c2[nH]1` had a Kd of 70 µM. The IC50 in series [3] was 1500 nM; in series [9], 1.5 µM. In series [5], the inhibition amounted to 69%.
For the compound `Cc1c(-c2ccc3ncccc3c2)c(=O)n2nc(-c3ccccc3)c(-c3ccccc3)c2n1C`, the fraction unbound in [2] and in series [4] was 0.009 throughout. For the same compound, in series [3], the concentration for half-maximal inhibition (IC50) turned out to be 120 nM. Further, the inhibition in series [5] came out at 61%.
With `COc1ccc(-c2c(Nc3ccon3)[nH]c3c(C4=CCCCC4)c(-c4ccccc4)nn3c2=O)cc1`, the 50% inhibitory concentration (IC50) is 0.812 µM in [6], 65 nM in [1] and 10 nM in series [3]. In addition, in series [5], the inhibition came to 94%. The hepatic extraction ratio in [16] is 0.11.
